Here are results for 23 molecules from ChEMBL document CHEMBL1156149, “Cyclic sulfones as novel P3-caps for hepatitis C virus NS3/4A (HCV NS3/4A) protease inhibitors: synthesis and evaluation of inhibitors with improved potency and pharmacokinetic profiles” (J Med Chem, 2010).

Data set [1] can be described thus: Inhibition of HCV NS3/4A protease. Further details: species or system Hepacivirus hominis.
Data set [2] has as its system Hepatitis C virus. Nature of the data set: Antiviral activity against Hepatitis C virus infected in human hepatoma cells assessed as inhibition of viral replication. In kind it is functional, organism-based, Hepacivirus hominis.
The nature of data set [3]: Plasma concentration in monkey at 3 mg/kg, po after 8 hrs. In kind it is ADME, organism-based, Macaca mulatta. Further details: dose 3 mg/kg, route oral. Conditions: rhesus monkey.
Data set [4] in a line: Ratio of plasma concentration in monkey at 3 mg/kg, po after 8 hrs to EC90 for Hepatitis C virus. It counts as ADME, organism-based. Details: dose 3 mg/kg, route oral. The note with it: in vivo.
A short description of data set [5]: AUC (0 to 24 hrs) in monkey at 3 mg/kg, po. Conditions: rhesus monkey, plasma. In kind it is ADME, organism-based, Macaca mulatta. Details: time < 24 hr, dose 3 mg/kg, route oral.
The nature of data set [6]: AUC (0 to 6 hrs) in rat at 10 mg/kg, po. It counts as ADME, organism-based. Further details: time < 6 hr, dose 10 mg/kg, route oral. Conditions: plasma. The essentials:
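Rats dosed orally at 10 mg/kg in 0.4% methylcellulose in water, in a rapid rat protocol. Blood was withdrawn periodically and pooled, and plasma AUC was calculated over the stated interval.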

Data set [7] is described as follows: Bioavailability in monkey at 3 mg/kg. The note with it: rhesus monkey, in vivo. It counts as ADME, organism-based, Macaca mulatta.
A short description of data set [8]: AUC in monkey at 3 mg/kg. It counts as ADME, organism-based, Macaca mulatta. Further details: dose 3 mg/kg. The note with it: rhesus monkey, plasma. The essentials: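 Oral dosing of monkeys at 3 mpk, with compound suspended in 0.4% methylcellulose. Exposure was reported as plasma AUC(0-24h) in μM h. Plasma concentration at 8 h was also taken and expressed as a ratio to cellular EC90.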

Data set [9] can be described thus: AUC in rat at 10 mg/kg. In kind it is ADME, organism-based. Further details: dose 10 mg/kg. The note with it: plasma. The essentials: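 Rats were given compound orally at 10 mg/kg in 0.4% methylcellulose in water. Blood was sampled periodically and pooled (rapid rat protocol). Plasma exposure was reported as AUC(0-6h) in μM h.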

One may read the Ki as the dissociation constant of the complex between target and ligand, obtained from inhibition or displacement. By EC90 is commonly meant the point of the concentration-response curve where the effect stands at 90%. For `C=CCNC(=O)C(=O)[C@H](CCC1CC1)NC(=O)[C@@H]1[C@H]2[C@@H](CN1C(=O)[C@@H](NC(=O)NC1([C@H]3CCCCS3(=O)=O)CCCCC1)C(C)(C)C)C2(C)C`, in [1], the affinity corresponds to a Ki of 4 nM. In addition, the EC90 in data set [2] worked out at 40 nM.
`CC1(NC(=O)N[C@H](C(=O)N2C[C@@H]3[C@H]([C@H]2C(=O)NC(CC2CCC2)C(=O)C(N)=O)C3(C)C)C(C)(C)C)CCCCC1` (some centres undefined) returned an inhibition constant (Ki) in data set [1] of 9 nM. Moreover, in data set [2] (read-out: EC90), the EC90 was 200 nM.
As to `CCCC[C@H](NC(=O)[C@@H]1[C@H]2[C@@H](CN1C(=O)[C@@H](NC(=O)NC1([C@H]3CCCCS3(=O)=O)CCCCC1)C(C)(C)C)C2(C)C)C(=O)C(=O)NC1CC1`, in [1], the Ki came out at 10 nM. The 90% effect concentration (EC90) in data set [2] was 50 nM.
Molecule `C=CCNC(=O)C(=O)[C@H](CCCC)NC(=O)[C@@H]1[C@H]2[C@@H](CN1C(=O)[C@@H](NC(=O)NC1([C@H]3CCCCS3(=O)=O)CCCCC1)C(C)(C)C)C2(C)C` registered a Ki in [1] of 12 nM. The EC90 in data set [2] was found to be 60 nM.
The corresponding values for `CCC[C@H](NC(=O)[C@@H]1[C@H]2[C@@H](CN1C(=O)[C@@H](NC(=O)NC1([C@H]3CCCCS3(=O)=O)CCCCC1)C(C)(C)C)C2(C)C)C(=O)C(=O)NC1CC1` are 12 nM and 40 nM.
For `CC(C)(C)[C@H](NC(=O)NC1([C@H]2CCCS2(=O)=O)CCCCC1)C(=O)N1C[C@@H]2[C@H]([C@H]1C(=O)N[C@@H](CCC1CC1)C(=O)C(=O)NC1CC1)C2(C)C` the same measures were 4 nM and 40 nM.
The molecule `CCCC[C@H](NC(=O)[C@@H]1[C@H]2[C@@H](CN1C(=O)[C@@H](NC(=O)NC1([C@H]3CCCCS3(=O)=O)CCCCC1)C1(C)CCCCC1)C2(C)C)C(=O)C(=O)NC1CC1` returned an inhibition constant (Ki) in [1] of 8 nM. For the same molecule, the 90% effect concentration (EC90) in [2] was 100 nM.
As for `CCC[C@H](NC(=O)[C@@H]1[C@H]2[C@@H](CN1C(=O)[C@@H](NC(=O)NC1([C@H]3CCCCS3(=O)=O)CCCCC1)C1(C)CCCCC1)C2(C)C)C(=O)C(=O)NC1CC1`, in data set [1], affinity was put at a Ki of 7 nM. Moreover, the EC90 in data set [2] stood at 50 nM.
One may read the AUC(0-t) as exposure summed from dosing to a finite time, without extrapolation to infinity. `CC1([C@H](NC(=O)NC2([C@H]3CCCS3(=O)=O)CCCCC2)C(=O)N2C[C@@H]3[C@H]([C@H]2C(=O)N[C@@H](CCC2CC2)C(=O)C(=O)NC2CC2)C3(C)C)CCCCC1` gave a concentration at 8 h in data set [3] of 303 nM. The affinity in [1], expressed as Ki, was 3 nM. In addition, the Ratio in data set [4] stood at 8. Moreover, the EC90 in data set [2] worked out at 40 nM. Moreover, the area under the curve AUC(0-t) at 24 h in data set [5] was found to be 3.5 µM·h.
Regarding `C=CCNC(=O)C(=O)C(CCC)NC(=O)[C@@H]1[C@H]2[C@@H](CN1C(=O)[C@@H](NC(=O)NC1([C@H]3CCCS3(=O)=O)CCCCC1)C(C)(C)C)C2(C)C` (mixture of isomers), the Ki in [1] came out at 6 nM. Further, the 90% effect concentration (EC90) in [2] amounted to 35 nM.
For `CCCC[C@H](NC(=O)[C@@H]1C2C(CN1C(=O)[C@@H](NC(=O)NC1([C@@H]3CCCS3(=O)=O)CCCCC1)C(C)(C)C)C2(C)C)C(=O)C(=O)NC1CC1` (single isomer, unassigned) the same measures were 4 nM and 30 nM.
For `CCCC[C@H](NC(=O)[C@@H]1C2C(CN1C(=O)[C@@H](NC(=O)NC1([C@H]3CCS3(=O)=O)CCCCC1)C(C)(C)C)C2(C)C)C(=O)C(=O)NC1CC1` (single isomer, unassigned) the same measures were 10 nM and 60 nM.
The corresponding values for `CCCC[C@H](NC(=O)[C@@H]1C2C(CN1C(=O)[C@@H](NC(=O)NC1([C@@H]3CCS3(=O)=O)CCCCC1)C(C)(C)C)C2(C)C)C(=O)C(=O)NC1CC1` (single isomer, unassigned) are 5 nM and 120 nM.
In data set [1], `CCCC[C@H](NC(=O)[C@@H]1C2C(CN1C(=O)[C@@H](NC(=O)NC1([C@@H]3CCCCS3(=O)=O)CCCCC1)C(C)(C)C)C2(C)C)C(=O)C(=O)NC1CC1` (single isomer, unassigned) returned an inhibitory constant (Ki) of 11 nM. Also, the EC90 in data set [2] was determined as 60 nM.
The corresponding values for `C=CCNC(=O)C(=O)[C@H](CCC)NC(=O)[C@@H]1C2C(CN1C(=O)[C@@H](NC(=O)NC1([C@H]3CCCCS3(=O)=O)CCCCC1)C(C)(C)C)C2(C)C` (single isomer, unassigned) are 3 nM and 30 nM.
`C=CCNC(=O)C(=O)[C@H](CCCC)NC(=O)[C@@H]1C2C(CN1C(=O)[C@@H](NC(=O)NC1([C@H]3CCCS3(=O)=O)CCCCC1)C(C)(C)C)C2(C)C` (single isomer, unassigned): the affinity in [1] corresponds to a Ki of 3 nM. Further, in data set [2], the EC90 is 30 nM. In data set [5], this molecule yielded an area under the curve AUC(0-t) at 24 h of 2.2 µM·h.
Turning to `C=CCNC(=O)C(=O)[C@H](CCC1CC1)NC(=O)[C@@H]1C2C(CN1C(=O)[C@@H](NC(=O)NC1([C@H]3CCCS3(=O)=O)CCCCC1)C(C)(C)C)C2(C)C` (single isomer, unassigned), in [1], the inhibition constant (Ki) came to 4 nM. For the same molecule, the EC90 in [2] worked out at 35 nM.
For `CC1(C)C2CN(C(=O)[C@@H](NC(=O)NC3([C@H]4CCCCS4(=O)=O)CCCCC3)C(C)(C)C)[C@H](C(=O)N[C@@H](CCC3CC3)C(=O)C(=O)NC3CC3)C21` (single isomer, unassigned) the same measures were 6 nM and 40 nM.
Turning to `CCC[C@H](NC(=O)[C@@H]1C2C(CN1C(=O)[C@@H](NC(=O)NC1([C@H]3CCCS3(=O)=O)CCCCC1)C(C)(C)C)C2(C)C)C(=O)C(=O)NC1CC1` (single isomer, unassigned), affinity in [1] was put at a Ki of 4 nM. For the same molecule, the EC90 in [2] came to 20 nM.
The molecule `CCCC[C@H](NC(=O)[C@@H]1C2C(CN1C(=O)[C@@H](NC(=O)NC1([C@H]3CCCS3(=O)=O)CCCCC1)C1(C)CCCCC1)C2(C)C)C(=O)C(=O)NC1CC1` (single isomer, unassigned) yielded a concentration at 8 h in data set [3] of 742 nM. Further, in data set [1], the inhibitory constant (Ki) came out at 3 nM. The Ratio in data set [4] was 37. Also, in data set [2], the EC90 was 20 nM. In data set [5], this molecule gave an AUC(0-t) at 24 h of 9 µM·h.
The corresponding values for `CCC[C@H](NC(=O)[C@@H]1C2C(CN1C(=O)[C@@H](NC(=O)NC1([C@H]3CCCS3(=O)=O)CCCCC1)C1(C)CCCCC1)C2(C)C)C(=O)C(=O)NC1CC1` (single isomer, unassigned) are 934 nM, 2 nM, 47, 20 nM and 20.8 µM·h.
In data set [3], `CCCC[C@H](NC(=O)[C@@H]1C2C(CN1C(=O)[C@@H](NC(=O)NC1([C@H]3CCCS3(=O)=O)CCCCC1)C(C)(C)C)C2(C)C)C(=O)C(=O)NC1CC1` (single isomer, unassigned) gave a concentration at 8 h of 10 nM. In data set [6], the area under the curve AUC(0-t) at 6 h came out at 0.9 µM·h. Moreover, in data set [1], affinity was put at a Ki of 4 nM. The Ratio in [4] was determined as 0.5. Also, the EC90 in data set [2] was determined as 20 nM. Moreover, in data set [5], the AUC(0-t) at 24 h was found to be 0.4 µM·h.
As usually defined, the bioavailability is dose-corrected exposure relative to a reference, in per cent. Usually AUC stands for concentration integrated over time. As for `CC(C)(C)NC(=O)N[C@H](C(=O)N1C[C@H]2[C@@H]([C@H]1C(=O)NC(CC1CCC1)C(=O)C(N)=O)C2(C)C)C(C)(C)C` (some centres undefined) [BOCEPREVIR], the Ki in data set [1] was 14 nM. For the same molecule, the bioavailability in data set [7] turned out to be 4%. Besides, the AUC in data set [8] came out at 0.12 µM·h; in [9], 1.52 µM·h. Moreover, the EC90 in data set [2] (read-out: EC90) turned out to be 350 nM. This molecule yielded an area under the curve AUC(0-t) at 24 h in data set [5] of 0.12 µM·h.
